Reference: ChEMBL document CHEMBL4038327, “Inhibitory Kappa B Kinase α (IKKα) Inhibitors That Recapitulate Their Selectivity in Cells against Isoform-Related Biomarkers” (J Med Chem, 2017)

Tests used:
[1] = target: T1, Serine/threonine-protein kinase D1 (Homo sapiens) (UniProt Q15139); test: Inhibition of N-terminal His6 tagged recombinant human full length PKCmu expressed in Sf21 cells at 10 uM relative to control
T1 sequence (whole entry): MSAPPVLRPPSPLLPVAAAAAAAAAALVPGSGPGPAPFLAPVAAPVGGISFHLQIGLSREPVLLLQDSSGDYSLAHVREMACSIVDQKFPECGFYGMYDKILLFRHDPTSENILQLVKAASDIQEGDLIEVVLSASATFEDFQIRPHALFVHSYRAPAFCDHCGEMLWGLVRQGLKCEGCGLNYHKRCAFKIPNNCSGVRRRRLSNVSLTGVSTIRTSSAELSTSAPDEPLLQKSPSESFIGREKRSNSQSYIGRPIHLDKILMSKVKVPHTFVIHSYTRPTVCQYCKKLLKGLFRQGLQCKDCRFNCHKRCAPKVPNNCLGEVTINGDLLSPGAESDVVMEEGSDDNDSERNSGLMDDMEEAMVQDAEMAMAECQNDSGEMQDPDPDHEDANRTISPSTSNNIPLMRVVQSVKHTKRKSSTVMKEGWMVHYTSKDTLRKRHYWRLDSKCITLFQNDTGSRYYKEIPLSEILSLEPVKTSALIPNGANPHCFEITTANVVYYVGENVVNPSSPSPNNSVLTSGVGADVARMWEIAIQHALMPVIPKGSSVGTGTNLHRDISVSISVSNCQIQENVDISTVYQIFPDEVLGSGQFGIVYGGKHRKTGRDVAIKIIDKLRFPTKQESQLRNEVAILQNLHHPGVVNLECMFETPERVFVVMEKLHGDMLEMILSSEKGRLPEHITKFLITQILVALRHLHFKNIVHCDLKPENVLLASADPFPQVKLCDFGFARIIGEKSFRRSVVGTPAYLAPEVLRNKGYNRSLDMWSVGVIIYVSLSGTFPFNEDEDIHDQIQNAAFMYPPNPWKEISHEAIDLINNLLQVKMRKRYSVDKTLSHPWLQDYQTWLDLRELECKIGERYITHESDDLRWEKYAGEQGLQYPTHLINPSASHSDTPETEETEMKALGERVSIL
Summary of the method: (§1)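 Outsourced commercial kinase panel run at a single concentration, with duplicate assay points.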

[2] = target: Dual specificity mitogen-activated protein kinase kinase 1 (Homo sapiens) (UniProt Q02750); test: Inhibition of N-terminal GST tagged/C-terminal His6-tagged recombinant full length human Mek1 expressed in Escherichia coli cells at 10 uM relative to control; summary of the method: as §1
Sequence of Dual specificity mitogen-activated protein kinase kinase 1 (Homo sapiens) (Q02750 whole entry): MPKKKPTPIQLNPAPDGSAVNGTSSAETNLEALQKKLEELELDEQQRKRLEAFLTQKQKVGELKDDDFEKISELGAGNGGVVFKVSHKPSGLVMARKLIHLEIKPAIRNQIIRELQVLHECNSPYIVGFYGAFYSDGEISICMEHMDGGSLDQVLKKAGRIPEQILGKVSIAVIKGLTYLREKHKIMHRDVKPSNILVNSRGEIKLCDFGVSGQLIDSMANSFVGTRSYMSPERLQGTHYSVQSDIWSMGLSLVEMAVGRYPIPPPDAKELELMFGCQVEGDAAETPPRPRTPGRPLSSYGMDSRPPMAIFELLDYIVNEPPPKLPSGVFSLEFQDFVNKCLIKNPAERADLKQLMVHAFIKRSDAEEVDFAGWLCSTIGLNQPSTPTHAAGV

inhibition [1]: > 80%
inhibition [2]: > 80%
Structure (SMILES): N#Cc1c[nH]c2nc(N)nc(-c3ccc(S(N)(=O)=O)cc3)c12
